Reference: article PMC6534466 (European journal of pharmacology, 2019)
Like-named read-outs stand apart in the source and are kept apart here.

How the values were obtained:
[1] = test system: ERK1/2 phosphorylation (cannabinoid CB2 receptor-induced); experiment: ERK1/2 phosphorylation immunoblot in CB2-transfected HEK293 cells; format: cell-based; settings: 1.0 μM compound, 5 min; for ERK1/2 phosphorylation in the presence of PTX: 10 ng/ml PTX pretreatment 16 h; for ERK1/2 phosphorylation, fold increase above vehicle: without PTX
Outline: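 HEK293 cells were transfected with CB2 DNA by Lipofectamine 2000, then pretreated 24 h later in DMEM with or without 10 ng/ml pertussis toxin for 16 h. They were exposed 5 min at 37°C to 1.0 µM test compound; vehicle was DMSO on CB2-transfected cells. Lysates were immunoblotted for phospho-p44/42 and phospho-MEK with chemiluminescent detection. Statistics: one-way ANOVA with Tukey test.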

Jurkat cells = experiment: Jurkat cell proliferation; format: cell-based, human; settings: 72 h; for Cell proliferation inhibition: Jurkat cells, relative to DMSO
Outline: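 Jurkat cells (T-lymphoblastic leukaemia, endogenous CB2) at passage 4–12 were grown in RPMI 1640 with 10% FBS and 1% antibiotic-antimycotic at 37°C and 5% CO2. Cells were plated at 10^5 cells/ml and given test compound in RPMI (DMSO vehicle) for 70 h. CellTiter 96 AQueous One was then added for 2 h and A490 read. Percent inhibition was taken relative to DMSO. Triplicate; mean ± S.E.M.; one-way ANOVA with Tukey.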

cannabinoid CB2 receptor [2] = target: T1, cannabinoid CB2 receptor (Homo sapiens, UniProt P34972); experiment: Radioligand competition binding with [3H]CP55,940, CB2
T1 sequence (P34972 whole entry): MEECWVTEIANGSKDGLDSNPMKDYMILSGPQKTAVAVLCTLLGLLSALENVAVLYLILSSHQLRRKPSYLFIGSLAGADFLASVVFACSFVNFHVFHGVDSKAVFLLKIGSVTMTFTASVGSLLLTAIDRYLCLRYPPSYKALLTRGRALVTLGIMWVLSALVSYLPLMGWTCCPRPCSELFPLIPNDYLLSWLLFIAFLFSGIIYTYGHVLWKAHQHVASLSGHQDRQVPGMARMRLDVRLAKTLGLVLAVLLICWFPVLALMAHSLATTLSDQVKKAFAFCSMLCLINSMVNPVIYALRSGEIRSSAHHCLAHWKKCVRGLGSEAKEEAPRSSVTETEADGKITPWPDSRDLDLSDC

cannabinoid CB2 receptor [3] = target: T1, cannabinoid CB2 receptor; experiment: [35S]GTPγS binding stimulation; format: biochemical
cannabinoid CB2 receptor [4] = target: T1, cannabinoid CB2 receptor; settings: read-out: EC50, cAMP accumulation screen; prior screen; ref Ogawa et al., 2017; cited from earlier work
cannabinoid CB2 receptor [5] = target: T1, cannabinoid CB2 receptor; settings: read-out: Ki, cannabinoid CB2 receptor, ref Huffman et al., cited from earlier work
cannabinoid CB1 receptor = cannabinoid CB1 receptor (Homo sapiens, UniProt P21554); settings: read-out: Ki, cannabinoid CB1 receptor, ref Huffman et al., cited from earlier work
Sequence of cannabinoid CB1 receptor (P21554 whole entry): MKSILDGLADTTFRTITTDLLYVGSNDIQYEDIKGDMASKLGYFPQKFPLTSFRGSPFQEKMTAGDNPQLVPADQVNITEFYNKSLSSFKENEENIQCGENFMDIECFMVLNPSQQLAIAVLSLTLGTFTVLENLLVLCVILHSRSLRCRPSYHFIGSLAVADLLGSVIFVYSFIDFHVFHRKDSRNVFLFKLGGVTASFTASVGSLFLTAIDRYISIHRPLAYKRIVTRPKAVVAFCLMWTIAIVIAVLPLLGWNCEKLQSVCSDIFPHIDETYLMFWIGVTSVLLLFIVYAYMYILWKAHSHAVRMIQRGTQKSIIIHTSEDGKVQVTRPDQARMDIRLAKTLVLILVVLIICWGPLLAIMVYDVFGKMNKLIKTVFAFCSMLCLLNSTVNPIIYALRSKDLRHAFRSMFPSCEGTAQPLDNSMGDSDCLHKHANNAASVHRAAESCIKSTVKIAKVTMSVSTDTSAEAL

[6] = Homo sapiens, Jurkat, read-out: Cell proliferation inhibition

Row | Compound | ERK1/2 phosphorylation in the presence of PTX [1] | ERK1/2 phosphorylation, fold increase above vehicle [1] | Ki (cannabinoid CB2 receptor [2]) [nM] | EC50 (cannabinoid CB2 receptor [3]) [nM] | EC50 (cannabinoid CB2 receptor [4]) [nM] | other results
1 | CCOC(=O)c1ccccc1NC(=O)CN(c1cccc(C)c1C)S(=O)(=O)c1ccccc1 [ABK5, ethyl 2-(2-(N-(2,3-dimethylphenyl)phenylsulfonamido)acetamido)benzoate] | prevented by the addition of PTX | induce ERK1/2 phosphorylation | – | – | – | inhibition at 0.1 µM (Jurkat cells; [6]): 15 ± 2%; inhibition at 10 µM (Jurkat cells; [6]): 20 ± 1%
2 | COC(=O)c1ccccc1NC(=O)CN(c1ccccc1OC)S(=O)(=O)c1ccc(C)cc1 [ABK6, benzoic acid, 2-[[2-[(2-methoxyphenyl)[(4-methylphenyl)sulfonyl]amino]acetyl]amino]-, methyl ester] | prevented by the addition of PTX | induce ERK1/2 phosphorylation | 102 ± 7 | 13 ± 4 | 2 | –
3 | CCC(C(=O)Nc1sc2c(c1C(N)=O)CCCCCC2)c1ccccc1 (centres unmarked) [ABK7, 2-(2-phenylbutanamido)-4,5,6,7,8,9-hexahydrocycloocta[b]thiophene-3-carboxamide] | prevented by the addition of PTX | induce ERK1/2 phosphorylation | 317 ± 117 | 31 ± 14 | 32 | –
4 | CCCCCCC(C)(C)c1ccc([C@@H]2C[C@H](O)CC[C@H]2CCCO)c(O)c1 [CP55,940, reference compound] | – | – | – | – | – | Cell proliferation inhibition (Jurkat cells; 0.1 μM): 7±3%; Cell proliferation inhibition (Jurkat cells; 10 μM): 26±8%
5 | CCCCCCC(C)(C)c1ccc2c(c1)OC(C)(C)[C@@H]1CC=C(CO)C[C@@H]21 [JWH-051] | – | – | – | – | – | Ki (cannabinoid CB2 receptor [5]; 1996): 0.032 nM; Ki (cannabinoid CB1 receptor; 1996): 1.2 nM
6 | CCCC(C)(C)c1ccc2c(c1)OC(C)(C)[C@@H]1CC=C(C)C[C@@H]21 [JWH-133] | – | – | – | – | – | Ki (cannabinoid CB2 receptor [5]; 1999): 3.4 nM; Ki (cannabinoid CB1 receptor; 1999): 677 nM
